Calls of active or inactive are those of the source. No cut-off for these calls is given here.

In the first assay the test system is PC-3. The assay can be described thus: Effect on in Maspin expression in human PC3 cells deficient in wild type androgen receptor at 2.5 uM by luciferase reporter gene assay.
Conditions: not given
It is filed as functional, cell-based. The method, boiled down: (§1)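 PC-3 cells were transfected with maspin-luc, with or without cotransfected AR. Cells were exposed to DMSO vehicle or compound at 2.5 and 5 μM. Luciferase activity was measured in triplicate.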
Regarding `Cc1coc2c1C(=O)C(=O)c1c-2ccc2c1CCC(C)(C)C2`, the result was inactive.

The next assay addresses T1, Androgen receptor (Homo sapiens) (UniProt P10275).
T1 sequence (whole entry): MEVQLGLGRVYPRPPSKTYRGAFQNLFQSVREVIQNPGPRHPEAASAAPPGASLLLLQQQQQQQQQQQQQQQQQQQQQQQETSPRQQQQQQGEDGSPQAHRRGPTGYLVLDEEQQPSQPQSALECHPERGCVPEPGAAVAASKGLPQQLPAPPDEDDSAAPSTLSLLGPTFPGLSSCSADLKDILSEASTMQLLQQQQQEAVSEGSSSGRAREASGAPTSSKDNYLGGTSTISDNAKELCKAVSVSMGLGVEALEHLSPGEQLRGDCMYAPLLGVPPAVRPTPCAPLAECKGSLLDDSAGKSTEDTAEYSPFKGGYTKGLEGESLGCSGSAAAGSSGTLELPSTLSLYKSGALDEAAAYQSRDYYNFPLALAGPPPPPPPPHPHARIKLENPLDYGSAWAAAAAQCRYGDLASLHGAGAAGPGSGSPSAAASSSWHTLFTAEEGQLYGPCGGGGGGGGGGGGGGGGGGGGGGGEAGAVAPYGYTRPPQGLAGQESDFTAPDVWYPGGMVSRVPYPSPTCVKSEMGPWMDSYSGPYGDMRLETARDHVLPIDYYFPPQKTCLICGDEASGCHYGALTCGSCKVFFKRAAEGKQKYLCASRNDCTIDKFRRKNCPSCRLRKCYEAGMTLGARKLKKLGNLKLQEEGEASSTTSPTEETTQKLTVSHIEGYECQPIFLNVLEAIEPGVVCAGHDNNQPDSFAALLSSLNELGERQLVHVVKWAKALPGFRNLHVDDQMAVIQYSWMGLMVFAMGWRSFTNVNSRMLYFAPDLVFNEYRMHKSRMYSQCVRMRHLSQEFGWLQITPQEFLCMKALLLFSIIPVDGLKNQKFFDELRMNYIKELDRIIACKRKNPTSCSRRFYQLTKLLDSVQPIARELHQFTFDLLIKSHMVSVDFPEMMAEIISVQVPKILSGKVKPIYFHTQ
The experiment in a line: Antagonist activity at androgen receptor in human PC3 cells assessed as increase in Maspin promoter activity at 5 uM by luciferase reporter gene assay. The assay is classed as functional, cell-based. The following applies: PC-3. The essentials:
as §1
For orientation: Reporter assays use an easily measured gene product as a stand-in for the process of interest.
With `Cc1coc2c1C(=O)C(=O)c1c-2ccc2c1CCC(C)(C)C2`, the outcome was Active.

A further assay deals with T1, Androgen receptor (Homo sapiens). The experiment in a line: Antagonist activity at androgen receptor in human PC3 cells assessed as increase in Maspin promoter activity at 2.5 uM by luciferase reporter gene assay. The assay is classed as functional, cell-based. The conditions noted are these: PC-3. The method, boiled down:
as §1
As for `Cc1coc2c1C(=O)C(=O)c1c-2ccc2c1CCC(C)(C)C2`, the result was Active.

The next assay has the same target. The experiment in a line: Antagonist activity at androgen receptor in human LNCaP cells assessed as increase in Maspin promoter activity by luciferase reporter gene assay. The assay is classed as functional, cell-based.
Conditions: not given
The essentials:
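LNCaP cells carrying a maspin promoter-luciferase reporter were treated with compound and read by luciferase activity, in triplicate.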
Turning to `Cc1coc2c1C(=O)C(=O)c1c-2ccc2c1CC(C)(C)CC2`, the Activity entry was “Dose-dependent effect”.

Consider `Cc1coc2c1C(=O)C(=O)c1c-2ccc2c1CCC(C)(C)C2`, for which the Activity result is “Dose-dependent effect”.

As for `Cc1coc2c1C(=O)C(=O)c1c-2ccc2c1CCCC2`, the Activity result was “Dose-dependent effect”.

Another assay deals with PC-3. The assay can be described thus: Antagonist activity at androgen receptor ARv7 mutant lacking ligand binding domain expressed in human PC3 cells assessed as reduction in DHT-induced receptor transactivation at 1 uM by luciferase reporter gene assay. It is filed as cell-based.
Conditions: not given
The method, boiled down: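 AR-v7 (lacks LBD), MMTV-Luc and pRL-TK (Renilla) plasmids transiently transfected into PC-3 cells; cells treated with DMSO vehicle, 0.1 nM DHT, or test compound at 1 μM; transactivation read as luciferase activity (relative luciferase units).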
With `CC(O)(CS(=O)(=O)c1ccc(F)cc1)C(=O)Nc1ccc(C#N)c(C(F)(F)F)c1` (stereo unspecified), the result was inactive.

For the next assay, the target named is T1, Androgen receptor (Homo sapiens). The assay can be described thus: Antagonist activity at androgen receptor in human LNCaP cells assessed as reduction in DHT-induced PSA expression by luciferase reporter gene assay. The assay is classed as functional, cell-based.
Conditions: not given
The essentials:
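LNCaP cells carrying a PSA-luc reporter were treated with compound at 1 and 2.5 μM in the presence of 1 nM DHT. Fold suppression was calculated relative to 1 nM DHT alone. Run in triplicate.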
For `Cc1coc2c1C(=O)C(=O)c1c-2ccc2c1CC(C)(C)CC2`, the Activity entry is “Dose-dependent effect”.

Consider `Cc1coc2c1C(=O)C(=O)c1c-2ccc2c1CCC(C)(C)C2`, for which the Activity entry is “Dose-dependent effect”.

With `Cc1coc2c1C(=O)C(=O)c1c-2ccc2c1CCCC2`, the Activity result is “Dose-dependent effect”.

The test system of a further assay is PC-3. The assay can be described thus: Cytotoxicity against human PC3 cells incubated for 72 hrs by MTT assay. It is filed as functional, cell-based. The conditions noted are these: PC-3, 72 h. The method, boiled down: (§2)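 MTT assay run across a panel of prostate cancer cell lines.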
For orientation: Tetrazolium assays rely on reduction of a dye to a coloured formazan, in cell work by metabolically active cells.
As usually defined, the IC50 is the concentration at which inhibition is half-maximal. Read a high IC50 as weaker potency in that assay. The molecule `Cc1coc2c1C(=O)C(=O)c1c-2ccc2c1CCCC2C` (stereo unspecified) displayed an IC50 of 1200 nM.

As for `Cc1coc2c1C(=O)C(=O)c1c-2ccc2c1CCC2(C)C`, the half-inhibitory concentration (IC50) worked out at 2400 nM.

`Cc1coc2c1C(=O)C(=O)c1c-2ccc2c1CC(C)(C)CC2` returned an IC50 of 3600 nM.

In the case of `Cc1coc2c1C(=O)C(=O)c1c-2ccc2c1CC(C)CC2` (stereo unspecified), inhibition was half-maximal at 1900 nM (IC50).

`Cc1coc2c1C(=O)C(=O)c1c-2ccc2c1CCC(C)C2` (stereo unspecified) returned an IC50 of 2500 nM.

`Cc1coc2c1C(=O)C(=O)c1c-2ccc2c1CCC(C)(C)C2` returned an IC50 of 900 nM.

For the molecule `Cc1coc2c1C(=O)C(=O)c1c-2ccc2c1CCCCC2`, the IC50 is 6300 nM. This IC50 is about 7-fold higher than that of the molecule before.

For the molecule `Cc1coc2c1C(=O)C(=O)c1c-2ccc2c1CCCC2`, the IC50 worked out at 1200 nM.

With `Cc1coc2c1C(=O)C(=O)c1c-2ccc2c1COCC2`, the IC50 was determined as 2100 nM.

Tested on in a further assay: not listed separately
The experiment in a line: Cytotoxicity against human C4-2B cells incubated for 72 hrs by MTT assay. The conditions noted are these: LNCaP C4-2B. It is filed as functional, cell-based. The method, boiled down: as §2
`Cc1coc2c1C(=O)C(=O)c1c-2ccc2c1CCCC2C` (stereo unspecified) yielded a half-inhibitory concentration (IC50) of 400 nM.

Molecule `Cc1coc2c1C(=O)C(=O)c1c-2ccc2c1CCC2(C)C` registered an IC50 of 400 nM.

In turn, `Cc1coc2c1C(=O)C(=O)c1c-2ccc2c1CC(C)(C)CC2` registered a half-maximal inhibitory concentration (IC50) of 1200 nM.

In the case of `Cc1coc2c1C(=O)C(=O)c1c-2ccc2c1CC(C)CC2` (stereo unspecified), the IC50 came to 300 nM.

With `Cc1coc2c1C(=O)C(=O)c1c-2ccc2c1CCC(C)C2` (stereo unspecified), the concentration for half-maximal inhibition (IC50) was 700 nM.

`Cc1coc2c1C(=O)C(=O)c1c-2ccc2c1CCC(C)(C)C2` showed an IC50 of 500 nM.

Molecule `Cc1coc2c1C(=O)C(=O)c1c-2ccc2c1CCCCC2` showed an IC50 of 1800 nM.

Consider `Cc1coc2c1C(=O)C(=O)c1c-2ccc2c1CCCC2`, for which inhibition was half-maximal at 100 nM (IC50).

On to `Cc1coc2c1C(=O)C(=O)c1c-2ccc2c1COCC2`, for which the IC50 was 100 nM.

Another assay has as its system CWR22R. The assay can be described thus: Cytotoxicity against human 22Rv1 cells incubated for 72 hrs by MTT assay. The assay is classed as functional, cell-based. The following applies: 22Rv1, 72 h. The method, boiled down: as §2
Take `Cc1coc2c1C(=O)C(=O)c1c-2ccc2c1CCCC2C` (stereo unspecified): the concentration for half-maximal inhibition (IC50) stood at 11800 nM.

In the case of `Cc1coc2c1C(=O)C(=O)c1c-2ccc2c1CCC2(C)C`, the IC50 came to 7500 nM. This IC50 lies about 1.6-fold lower than the previous one.

For the molecule `Cc1coc2c1C(=O)C(=O)c1c-2ccc2c1CC(C)(C)CC2`, the IC50 amounted to 3200 nM.

`Cc1coc2c1C(=O)C(=O)c1c-2ccc2c1CC(C)CC2` (stereo unspecified) registered an IC50 of 8200 nM.

The molecule `Cc1coc2c1C(=O)C(=O)c1c-2ccc2c1CCC(C)C2` (stereo unspecified) had an IC50 of more than 20000 nM.

Consider `Cc1coc2c1C(=O)C(=O)c1c-2ccc2c1CCC(C)(C)C2`, for which the IC50 was 8800 nM.

`Cc1coc2c1C(=O)C(=O)c1c-2ccc2c1CCCCC2` showed an IC50 of more than 20000 nM.

The molecule `Cc1coc2c1C(=O)C(=O)c1c-2ccc2c1CCCC2` displayed an IC50 of 13500 nM.

`Cc1coc2c1C(=O)C(=O)c1c-2ccc2c1COCC2` yielded a concentration for half-maximal inhibition (IC50) of 1500 nM. This IC50 lies about 9-fold lower than the previous one.

Another assay deals with LNCaP. The experiment in a line: Cytotoxicity against human LNCAP cells incubated for 72 hrs by MTT assay. The assay is classed as functional, cell-based.
Conditions: not given
The essentials: as §2
`Cc1coc2c1C(=O)C(=O)c1c-2ccc2c1CCCC2C` (stereo unspecified) showed an IC50 of 1200 nM. This lies in the single-digit micromolar range.

`Cc1coc2c1C(=O)C(=O)c1c-2ccc2c1CCC2(C)C` came in with an IC50 of 1000 nM. The IC50 values of the last two molecules are within 1.5-fold of each other.

Consider `Cc1coc2c1C(=O)C(=O)c1c-2ccc2c1CC(C)(C)CC2`, for which the midpoint of inhibition, the IC50, lay at 3200 nM.

In the case of `Cc1coc2c1C(=O)C(=O)c1c-2ccc2c1CC(C)CC2` (stereo unspecified), the IC50 is 1700 nM.

In turn, `Cc1coc2c1C(=O)C(=O)c1c-2ccc2c1CCC(C)C2` (stereo unspecified) came in with an IC50 of 3500 nM.

Molecule `Cc1coc2c1C(=O)C(=O)c1c-2ccc2c1CCC(C)(C)C2` registered a half-maximal inhibitory concentration (IC50) of 700 nM.

Take `Cc1coc2c1C(=O)C(=O)c1c-2ccc2c1CCCCC2`: inhibition was half-maximal at 3600 nM (IC50).

`Cc1coc2c1C(=O)C(=O)c1c-2ccc2c1CCCC2` yielded a half-maximal inhibitory concentration (IC50) of 600 nM. This IC50 lies about 6-fold lower than the previous one.

In the case of `Cc1coc2c1C(=O)C(=O)c1c-2ccc2c1COCC2`, the IC50 is 2400 nM.

For another assay, the system named is LNCaP. The experiment in a line: Induction of apoptosis in human LNCAP cells assessed as PARP cleavage activation incubated for 24 hrs by Western blotting. It is filed as functional, cell-based.
Conditions: not given
The essentials:
(§3)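 LNCaP cells in complete medium were exposed to DMSO or compound at 1, 2.5 and 5 μM for 24 h. Western blot measured AR, maspin, caspase-3 activation and PARP cleavage, with β-actin as loading control.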
Consider `Cc1coc2c1C(=O)C(=O)c1c-2ccc2c1CCC(C)(C)C2`, for which the Activity result is “Dose-dependent effect”.

The test system of the next assay is LNCaP. The experiment in a line: Induction of apoptosis in human LNCAP cells assessed as caspase-3 activation incubated for 24 hrs by Western blotting.
Conditions: not given
The assay is classed as functional, cell-based. The essentials: as §3
Regarding `Cc1coc2c1C(=O)C(=O)c1c-2ccc2c1CCC(C)(C)C2`, the Activity result is “Dose-dependent effect”.

The next assay relates to LNCaP. The assay can be described thus: Reduction in androgen receptor protein expression in human LNCAP cells incubated for 24 hrs by Western blotting. The assay is classed as functional, cell-based.
Conditions: not given
The method, boiled down: as §3
Background: A western blot detects proteins with antibodies after separation by electrophoresis.
In the case of `Cc1coc2c1C(=O)C(=O)c1c-2ccc2c1CCC(C)(C)C2`, the Activity entry was “Dose-dependent effect”.

The next assay deals with PC-3. The assay can be described thus: Effect on in Maspin expression in human PC3 cells deficient in wild type androgen receptor at 5 uM by luciferase reporter gene assay. The assay is classed as functional, cell-based.
Conditions: not given
The method, boiled down: as §1
In the case of `Cc1coc2c1C(=O)C(=O)c1c-2ccc2c1CCC(C)(C)C2`, the result was inactive.

For a further assay, the target named is T1, Androgen receptor (Homo sapiens). The assay can be described thus: Antagonist activity at androgen receptor in human LNCaP cells assessed as increase in Maspin protein expression at 1 to 5 uM incubated for 24 hrs by Western blotting.
Conditions: not given
Turning to `Cc1coc2c1C(=O)C(=O)c1c-2ccc2c1CCC(C)(C)C2`, the outcome was Active.

The values above are taken from ChEMBL document CHEMBL2163220 (J Med Chem, 2012).
